Laboratory results reported in ChEMBL document CHEMBL2331355, “Synthesis, structure activity relationship and mode of action of 3-substitutedphenyl-1-(2,2,8,8-tetramethyl-3,4,9,10-tetrahydro-2H,8H-pyrano[2,3-f]chromen-6-yl)-propenones as novel anticancer agents in human leukaemia HL-60 cells” (Eur J Med Chem, 2013).
Where a name gives a salt, the structure may show the parent alone.

Key:
Assay type in all cases: functional
PC-3 = assay: Growth inhibition of human PC3 cells at 10 uM after 48 hrs by MTT assay; conditions: PC-3, 48 h, read-out: GI
Procedure, shortened: (§1)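 MTT assay. Suspension or adherent cells were exposed to compound for 48 h. OD was read at 570 nm (reference 620 nm), with untreated control OD set as 100% viability. Results are percent growth inhibition, mean ± SD of three independent experiments.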

HL-60 [1] = assay: Growth inhibition of human HL60 cells at 10 uM after 48 hrs by MTT assay; conditions: HL-60, 48 h, read-out: GI; procedure, shortened: as §1
HL-60 [2] = assay: Cell cycle arrest in human HL60 cells assessed as S phase cells at 4 uM after 6 hrs by PI staining-based flow cytometric analysis (reference value: 49%)
HL-60 [3] = assay: Induction of mitochondrial membrane potential loss in human HL60 cells at 4 uM after 6 hrs by rhodamine-123 staining method (reference value: 7%)
HL-60 [4] = assay: Cell cycle arrest in human HL60 cells assessed as accumulation of G0/G1 phase cells at 4 uM after 6 hrs by PI staining-based flow cytometric analysis (reference value: 48%)
HL-60 [5] = assay: Induction of apoptosis in human HL60 cells at 4 uM after 6 hrs by PI-staining based flow cytometric analysis (reference value: 0.7 %)
HL-60 [6] = assay: Cell cycle arrest in human HL60 cells assessed as G2/M phase cells at 4 uM after 6 hrs by PI staining-based flow cytometric analysis (reference value: 3%)
MCF7 = assay: Growth inhibition of human MCF7 cells at 2 uM after 48 hrs by MTT assay; conditions: MCF7, 48 h, read-out: GI

With `O=c1[nH]cc(F)c(=O)[nH]1` [FLUOROURACIL] the inhibition of growth at 10 µM (PC-3) was 72% and the inhibition of growth at 10 µM (HL-60 [1]) was 84%.
`CC[C@@]1(O)C(=O)OCc2c1cc1n(c2=O)Cc2cc3ccccc3nc2-1` [CAMPTOTHECIN] showed an Activity (HL-60 [2]) of 6%, an Activity (HL-60 [3]) of 51% and an Activity (HL-60 [4]) of 88%. The Activity (HL-60 [5]) was 69% and the Activity (HL-60 [6]) was 6%.
In the case of `COc1cccc2c1C(=O)c1c(O)c3c(c(O)c1C2=O)C[C@@](O)(C(=O)CO)C[C@@H]3O[C@H]1C[C@H](N)[C@H](O)[C@H](C)O1` [DOXORUBICIN HYDROCHLORIDE], the inhibition of growth at 2 µM (MCF7) is reported as 90%.
